Experimental findings from ChEMBL document CHEMBL1157100, “The alkyl-connected 2-amino-6-vinylpurine (AVP) crosslinking agent for improved selectivity to the cytosine base in RNA” (Bioorg Med Chem, 2010) are described below.

Activity calls are given as the source filed them. The calls are words filed in the database; no cut-off is given here.

Common to all, as to type: nucleic-acid assay
Test [1] concerns Nucleic Acid. Description: Binding affinity to FAM-tagged 27 mer RNA hairpin loop assessed as crosslinking at 10 uM by PAGE. An outline of the steps:
(§1)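 Reactive ODN at 10 µM with 1 µM FAM-labeled target DNA or RNA in 100 mM NaCl, 50 mM MES pH 5 plus RNase OUT, mixed at 0 °C and then incubated at 37 °C. Reactions were stopped at set times with formamide/EDTA/bromophenol blue buffer. Products were resolved on 15% denaturing polyacrylamide gel with 7 M urea, and FAM band intensities were quantified to give crosslinking yield.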

Test [2] relates to Nucleic Acid. Description: Binding affinity to r-(ACGUGAAUUGUUCAACAGUAUGGGCAU)-RNA assessed as melting temperature at 1.5 uM by UV-visible spectrophotometry. The gist of the method:
(§2)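 Each strand at 1.5 µM: ODN plus complementary 27-mer RNA in 100 mM NaCl, 50 mM MES pH 5. Samples were heated at 85 °C for 10 min and cooled slowly. Melting curves were recorded at 260 nm while warming 20 to 80 °C at 1.0 °C/min to obtain Tm.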

The subject of test [3] is Nucleic Acid. Description: Binding affinity to FAM-tagged r-(CAAGCGGAGAAAYUAAUUGCGGGUCGC)-RNA assessed as crosslinking at 10 uM by alkylation method. The gist of the method: as §1
In test [4] the test system is Nucleic Acid. Description: Binding affinity to r-(CGCUGGGCGUUAAUCAAAGAGGCGAAC)-RNA assessed as melting temperature at 1.5 uM by UV-visible spectrophotometry. The gist of the method:
as §2

On to `CSCCc1nc(N)nc2c1ncn2[C@H]1C[C@H](OP(=O)(O)OC[C@H]2O[C@@H](n3cc(C)c(=O)[nH]c3=O)C[C@@H]2OP(=O)(O)OC[C@H]2O[C@@H](n3cnc4c(N)ncnc43)[C@H](O)[C@@H]2OP(=O)(O)OC[C@H]2O[C@@H](n3cc(C)c(=O)[nH]c3=O)C[C@@H]2OP(CCC#N)N(C(C)C)C(C)C)[C@@H](COP(=O)(O)O[C@H]2C[C@H](n3cc(C)c(=O)[nH]c3=O)O[C@@H]2COP(=O)(O)O[C@H]2C[C@H](n3cc(C)c(=O)[nH]c3=O)O[C@@H]2COP(=O)(O)O[C@H]2[C@@H](O)[C@H](n3cnc4c(N)ncnc43)O[C@@H]2COP(=O)(O)O[C@H]2[C@@H](O)[C@H](n3cnc4c(N)ncnc43)O[C@@H]2COP(=O)(O)O[C@H]2[C@@H](O)[C@H](n3cnc4c(N)ncnc43)O[C@@H]2COP(=O)(O)O[C@H]2[C@@H](O)[C@H](n3ccc(N)nc3=O)O[C@@H]2COP(=O)(O)O[C@H]2C[C@H](n3cc(C)c(=O)[nH]c3=O)O[C@@H]2COP(=O)(O)O[C@H]2[C@@H](O)[C@H](n3cnc4c(N)ncnc43)O[C@@H]2COP(=O)(O)O[C@H]2[C@@H](O)[C@H](n3cnc4c(=O)[nH]c(N)nc43)O[C@@H]2COP(=O)(O)O[C@H]2C[C@H](n3cc(C)c(=O)[nH]c3=O)O[C@@H]2COP(=O)(O)O[C@H]2[C@@H](O)[C@H](n3ccc(N)nc3=O)O[C@@H]2COP(=O)(O)O[C@H]2[C@@H](O)[C@H](n3cnc4c(N)ncnc43)O[C@@H]2COP(=O)(O)O[C@H]2C[C@H](n3cc(C)c(=O)[nH]c3=O)O[C@@H]2COP(=O)(O)O[C@H]2[C@@H](O)[C@H](n3cnc4c(N)ncnc43)O[C@@H]2COP(=O)(O)O[C@H]2C[C@H](n3cc(C)c(=O)[nH]c3=O)O[C@@H]2CO)O1` (stereo partly drawn), for which, in test [1], the outcome was inactive.
Take `Cc1cn([C@H]2C[C@H](OP(CCC#N)N(C(C)C)C(C)C)[C@@H](COP(=O)(O)O[C@H]3[C@@H](O)[C@H](n4cnc5c(N)ncnc54)O[C@@H]3COP(=O)(O)O[C@H]3[C@@H](O)[C@H](n4cnc5c(N)ncnc54)O[C@@H]3COP(=O)(O)O[C@H]3[C@@H](O)[C@H](n4ccc(N)nc4=O)O[C@@H]3COP(=O)(O)O[C@H]3[C@@H](O)[C@H](n4cnc5c(=O)[nH]c(N)nc54)O[C@@H]3COP(=O)(O)O[C@H]3[C@@H](O)[C@H](n4cnc5c(N)ncnc54)O[C@@H]3COP(=O)(O)O[C@H]3[C@@H](O)[C@H](n4cnc5c(=O)[nH]c(N)nc54)O[C@@H]3COP(=O)(O)O[C@H]3C[C@H](n4cc(C)c(=O)[nH]c4=O)O[C@@H]3COP(=O)(O)O[C@H]3C[C@H](n4cc(C)c(=O)[nH]c4=O)O[C@@H]3COP(=O)(O)O[C@H]3[C@@H](O)[C@H](n4cnc5c(=O)[nH]c(N)nc54)O[C@@H]3COP(=O)(O)O[C@H]3C[C@H](n4cc(C)c(=O)[nH]c4=O)O[C@@H]3COP(=O)(O)O[C@H]3[C@@H](O)[C@H](n4ccc(N)nc4=O)O[C@@H]3COP(=O)(O)O[C@H]3[C@@H](O)[C@H](n4cnc5c(N)ncnc54)O[C@@H]3COP(=O)(O)O[C@H]3C[C@H](n4cc(C)c(=O)[nH]c4=O)O[C@@H]3COP(=O)(O)O[C@H]3[C@@H](O)[C@H](n4cnc5c(N)ncnc54)O[C@@H]3COP(=O)(O)O[C@H]3[C@@H](O)[C@H](n4ccc(N)nc4=O)O[C@@H]3COP(=O)(O)O[C@H]3[C@@H](O)[C@H](n4ccc(N)nc4=O)O[C@@H]3COP(=O)(O)O[C@H]3[C@@H](O)[C@H](n4ccc(N)nc4=O)O[C@@H]3COP(=O)(O)O[C@H]3[C@@H](O)[C@H](n4cnc5c(=O)[nH]c(N)nc54)O[C@@H]3COP(=O)(O)O[C@H]3C[C@H](n4cc(C)c(=O)[nH]c4=O)O[C@@H]3COP(=O)(O)O[C@H]3[C@@H](O)[C@H](n4cnc5c(N)ncnc54)O[C@@H]3CO)O2)c(=O)[nH]c1=O` (stereo partly drawn): the Tm in test [2] was 64.1 °C.
As for `CSCCc1nc(N)nc2c1ncn2[C@H]1C[C@H](OP(=O)(O)OC[C@H]2O[C@@H](n3cc(C)c(=O)[nH]c3=O)C[C@@H]2OP(=O)(O)OC[C@H]2O[C@@H](n3cc(C)c(=O)[nH]c3=O)C[C@@H]2OP(=O)(O)OC[C@H]2O[C@@H](n3cnc4c(=O)[nH]c(N)nc43)[C@H](O)[C@@H]2OP(=O)(O)OC[C@H]2O[C@@H](n3cnc4c(N)ncnc43)[C@H](O)[C@@H]2OP(=O)(O)OC[C@H]2O[C@@H](n3cnc4c(=O)[nH]c(N)nc43)[C@H](O)[C@@H]2OP(=O)(O)OC[C@H]2O[C@@H](n3ccc(N)nc3=O)[C@H](O)[C@@H]2OP(=O)(O)OC[C@H]2O[C@@H](n3cnc4c(N)ncnc43)[C@H](O)[C@@H]2OP(=O)(O)OC[C@H]2O[C@@H](n3cnc4c(N)ncnc43)[C@H](O)[C@@H]2OP(=O)(O)OC[C@H]2O[C@@H](n3cc(C)c(=O)[nH]c3=O)C[C@@H]2OP(CCC#N)N(C(C)C)C(C)C)[C@@H](COP(=O)(O)O[C@H]2C[C@H](n3cc(C)c(=O)[nH]c3=O)O[C@@H]2COP(=O)(O)O[C@H]2[C@@H](O)[C@H](n3ccc(N)nc3=O)O[C@@H]2COP(=O)(O)O[C@H]2[C@@H](O)[C@H](n3cnc4c(N)ncnc43)O[C@@H]2COP(=O)(O)O[C@H]2C[C@H](n3cc(C)c(=O)[nH]c3=O)O[C@@H]2COP(=O)(O)O[C@H]2[C@@H](O)[C@H](n3cnc4c(N)ncnc43)O[C@@H]2COP(=O)(O)O[C@H]2[C@@H](O)[C@H](n3ccc(N)nc3=O)O[C@@H]2COP(=O)(O)O[C@H]2[C@@H](O)[C@H](n3ccc(N)nc3=O)O[C@@H]2COP(=O)(O)O[C@H]2[C@@H](O)[C@H](n3ccc(N)nc3=O)O[C@@H]2COP(=O)(O)O[C@H]2[C@@H](O)[C@H](n3cnc4c(=O)[nH]c(N)nc43)O[C@@H]2COP(=O)(O)O[C@H]2C[C@H](n3cc(C)c(=O)[nH]c3=O)O[C@@H]2COP(=O)(O)O[C@H]2[C@@H](O)[C@H](n3cnc4c(N)ncnc43)O[C@@H]2CO)O1` (stereo partly drawn), in test [3], the result was inactive. The Tm in test [2] is 53.3 °C.
With `CSCCc1nc(N)nc2c1ncn2CC[C@H]1C[C@H](OP(=O)(O)OC[C@H]2O[C@@H](n3cc(C)c(=O)[nH]c3=O)C[C@@H]2OP(=O)(O)OC[C@H]2O[C@@H](n3cc(C)c(=O)[nH]c3=O)C[C@@H]2OP(=O)(O)OC[C@H]2O[C@@H](n3cnc4c(=O)[nH]c(N)nc43)[C@H](O)[C@@H]2OP(=O)(O)OC[C@H]2O[C@@H](n3cnc4c(N)ncnc43)[C@H](O)[C@@H]2OP(=O)(O)OC[C@H]2O[C@@H](n3cnc4c(=O)[nH]c(N)nc43)[C@H](O)[C@@H]2OP(=O)(O)OC[C@H]2O[C@@H](n3ccc(N)nc3=O)[C@H](O)[C@@H]2OP(=O)(O)OC[C@H]2O[C@@H](n3cnc4c(N)ncnc43)[C@H](O)[C@@H]2OP(=O)(O)OC[C@H]2O[C@@H](n3cnc4c(N)ncnc43)[C@H](O)[C@@H]2OP(=O)(O)OC[C@H]2O[C@@H](n3cc(C)c(=O)[nH]c3=O)C[C@@H]2OP(CCC#N)N(C(C)C)C(C)C)[C@@H](COP(=O)(O)O[C@H]2C[C@H](n3cc(C)c(=O)[nH]c3=O)O[C@@H]2COP(=O)(O)O[C@H]2[C@@H](O)[C@H](n3ccc(N)nc3=O)O[C@@H]2COP(=O)(O)O[C@H]2[C@@H](O)[C@H](n3cnc4c(N)ncnc43)O[C@@H]2COP(=O)(O)O[C@H]2C[C@H](n3cc(C)c(=O)[nH]c3=O)O[C@@H]2COP(=O)(O)O[C@H]2[C@@H](O)[C@H](n3cnc4c(N)ncnc43)O[C@@H]2COP(=O)(O)O[C@H]2[C@@H](O)[C@H](n3ccc(N)nc3=O)O[C@@H]2COP(=O)(O)O[C@H]2[C@@H](O)[C@H](n3ccc(N)nc3=O)O[C@@H]2COP(=O)(O)O[C@H]2[C@@H](O)[C@H](n3ccc(N)nc3=O)O[C@@H]2COP(=O)(O)O[C@H]2[C@@H](O)[C@H](n3cnc4c(=O)[nH]c(N)nc43)O[C@@H]2COP(=O)(O)O[C@H]2C[C@H](n3cc(C)c(=O)[nH]c3=O)O[C@@H]2COP(=O)(O)O[C@H]2[C@@H](O)[C@H](n3cnc4c(N)ncnc43)O[C@@H]2CO)O1` (stereo partly drawn), in test [3], the result was inactive. For the same molecule, the Tm in test [2] amounted to 49.7 °C.
Regarding `CSCCc1nc(N)nc2c1ncn2CC[C@H]1C[C@H](OP(=O)(O)OC[C@H]2O[C@@H](n3cnc4c(N)ncnc43)[C@H](O)[C@@H]2OP(=O)(O)OC[C@H]2O[C@@H](n3cc(C)c(=O)[nH]c3=O)C[C@@H]2OP(=O)(O)OC[C@H]2O[C@@H](n3cc(C)c(=O)[nH]c3=O)C[C@@H]2OP(=O)(O)OC[C@H]2O[C@@H](n3cnc4c(N)ncnc43)[C@H](O)[C@@H]2OP(=O)(O)OC[C@H]2O[C@@H](n3cnc4c(N)ncnc43)[C@H](O)[C@@H]2OP(=O)(O)OC[C@H]2O[C@@H](n3ccc(N)nc3=O)[C@H](O)[C@@H]2OP(=O)(O)OC[C@H]2O[C@@H](n3cnc4c(=O)[nH]c(N)nc43)[C@H](O)[C@@H]2OP(=O)(O)OC[C@H]2O[C@@H](n3ccc(N)nc3=O)[C@H](O)[C@@H]2OP(=O)(O)OC[C@H]2O[C@@H](n3ccc(N)nc3=O)[C@H](O)[C@@H]2OP(=O)(O)O)[C@@H](COP(=O)(O)O[C@H]2C[C@H](n3cc(C)c(=O)[nH]c3=O)O[C@@H]2COP(=O)(O)O[C@H]2C[C@H](n3cc(C)c(=O)[nH]c3=O)O[C@@H]2COP(=O)(O)O[C@H]2C[C@H](n3cc(C)c(=O)[nH]c3=O)O[C@@H]2COP(=O)(O)O[C@H]2[C@@H](O)[C@H](n3ccc(N)nc3=O)O[C@@H]2COP(=O)(O)O[C@H]2C[C@H](n3cc(C)c(=O)[nH]c3=O)O[C@@H]2COP(=O)(O)O[C@H]2[C@@H](O)[C@H](n3ccc(N)nc3=O)O[C@@H]2COP(=O)(O)O[C@H]2[C@@H](O)[C@H](n3ccc(N)nc3=O)O[C@@H]2COP(=O)(O)O[C@H]2[C@@H](O)[C@H](n3cnc4c(=O)[nH]c(N)nc43)O[C@@H]2COP(=O)(O)O[C@H]2[C@@H](O)[C@H](n3ccc(N)nc3=O)O[C@@H]2COP(=O)(O)O[C@H]2C[C@H](n3cc(C)c(=O)[nH]c3=O)O[C@@H]2COP(=O)(O)O[C@H]2C[C@H](n3cc(C)c(=O)[nH]c3=O)O[C@@H]2CO)O1`, the outcome in test [3] was Active. Further, in test [4], the Tm amounted to 50.4 °C.
